Calls of active or inactive are those of the source. Unless noted, the calls are words filed in the database; no cut-off is given here.
Legend:
MCF7 [1] = experiment: Cytotoxicity against human MCF7 cells after 48 hrs by MTS assay; assay type: functional, cell-based; details: MCF7, 48 h
In short: (§1)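 Cells grown in DMEM or RPMI-1640 with 10% FBS at 37 °C under 5% CO₂. Adherent cells plated 12 h before dosing; suspension cells plated at dosing, initial density 1 × 10⁵ cells/mL. MTS (5 mg/mL stock) added for 4 h at 37 °C, then SDS lysis and OD at 595 nm. IC50 by Reed–Muench.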

SW480 = experiment: Cytotoxicity against human SW480 cells after 48 hrs by MTS assay; assay type: functional, cell-based; details: SW480, 48 h; in short: as §1
A549 [2] = experiment: Cytotoxicity against human A549 cells after 48 hrs by MTS assay; assay type: functional, cell-based; details: A549, 48 h; in short: as §1
SMMC-7721 [3] = experiment: Cytotoxicity against human SMMC7721 cells after 48 hrs by MTS assay; assay type: functional, cell-based; details: SMMC-7721, 48 h; in short: as §1
HL-60 = experiment: Cytotoxicity against human HL60 cells after 48 hrs by MTS assay; assay type: functional, cell-based; details: HL-60, 48 h; in short: as §1
[4] = Cytotoxicity against mouse T lymphocytes after 48 hrs by CCK-8 assay; details: t-cell
In short: (§2)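 Splenocyte toxicity run without ConA or LPS at 5 × 10⁶ cells/200 μL/well. Cultured 48 h at 37 °C, 5% CO₂ with CCK-8 during the final 4 h; A450 read against a 600 nm reference. Viability (%) = compound OD450 / […] OD450 × 100.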

[5] = Cytotoxicity against mouse B lymphocytes after 48 hrs by CCK-8 assay; details: b-cell; in short: as §2
T-cell = experiment: Inhibition of ConA-induced mouse T lymphocytes proliferation after 48 hrs by CCK-8 assay; assay type: functional
In short: (§3)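 Murine splenocytes, 2.5 × 10⁶ per well, co-treated with compounds at various concentrations plus ConA (5 μg/mL, T-cell stimulus) or LPS (B-cell stimulus). Cultured 48 h at 37 °C, 5% CO₂; CCK-8 added for the last 4 h, A450 read against a 600 nm reference. Triplicate means; change expressed relative to the stimulated positive control. >10% inhibition counted as active.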

B-cell = experiment: Inhibition of LPS-induced mouse B lymphocytes proliferation after 48 hrs by CCK-8 assay; assay type: functional; in short: as §3
MCF7 [6] = experiment: Selectivity index, ratio of IC50 for human BEAS2B cells to IC50 for human MCF7 cells; assay type: functional
In short: (§4)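 Ratio of the Beas-2B IC50 to the IC50 for each cancer line. Both IC50s come from the 48 h MTS viability assay with Reed–Muench calculation.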

[7] = Selectivity index, ratio of IC50 for human BEAS2B cells to IC50 for human SW480 cells; assay type: functional; in short: as §4
[8] = Selectivity index, ratio of IC50 for human BEAS2B cells to IC50 for human HL60 cells; assay type: functional; in short: as §4
SMMC-7721 [9] = experiment: Selectivity index, ratio of IC50 for human BEAS2B cells to IC50 for human SMMC7721 cells; assay type: functional; in short: as §4
A549 [10] = experiment: Selectivity index, ratio of IC50 for human BEAS2B cells to IC50 for human A549 cells; assay type: functional; in short: as §4
[11] = Cytotoxicity against human BEAS2B cells after 48 hrs by MTS assay; assay type: cell-based; details: beas-2b; in short: as §1

| SMILES | IC50 (MCF7 [1]) | IC50 (SW480) | IC50 (A549 [2]) | IC50 (SMMC-7721 [3]) | IC50 (HL-60) | Activity [4] | Activity [5] | inhibition (T-cell) | inhibition (B-cell) | Ratio IC50 (MCF7 [6]) | Ratio IC50 [7] | Ratio IC50 [8] | Ratio IC50 (SMMC-7721 [9]) | Ratio IC50 (A549 [10]) | Activity [11] |
| --- | --- | --- | --- | --- | --- | --- | --- | --- | --- | --- | --- | --- | --- | --- | --- |
| C[C@@H](O)/C=C/[C@@H]1C(C)(C)[C@H](O)C[C@@H](O)[C@]1(C)O | > 10 µM | > 10 µM | > 10 µM | > 10 µM | > 10 µM | – | – | – | – | – | – | – | – | – | – |
| C[C@@H]1C[C@H](O)CC(C)(C)[C@]1(O)CC[C@@H](C)O [WILSONOL F] | > 10 µM | > 10 µM | > 10 µM | > 10 µM | > 10 µM | Non-toxic | Non-toxic | – | – | – | – | – | – | – | – |
| CC(O)/C=C/[C@H]1[C@H](C)[C@H](O)[C@@H](O)CC1(C)C (mixture of isomers) [WILSONOL E] | > 10 µM | > 10 µM | > 10 µM | > 10 µM | > 10 µM | – | – | – | – | – | – | – | – | – | – |
| C[C@@H]1[C@H](O)[C@@H](O)CC(C)(C)[C@@]1(O)/C=C/[C@@H](C)O [WILSONOL B] | > 10 µM | > 10 µM | > 10 µM | > 10 µM | > 10 µM | Non-toxic | Non-toxic | Active | – | – | – | – | – | – | – |
| C[C@@H](O)/C=C/[C@@]1(O)C(C)(C)C[C@H](O)[C@@H](O)[C@@]1(C)O [WILSONOL H] | > 10 µM | > 10 µM | > 10 µM | > 10 µM | > 10 µM | – | – | – | – | – | – | – | – | – | – |
| C[C@@H](O)/C=C/[C@H]1C(CO)=CC(=O)CC1(C)C | > 10 µM | > 10 µM | > 10 µM | > 10 µM | > 10 µM | – | – | – | – | – | – | – | – | – | – |
| C[C@@H](O)/C=C/[C@H]1[C@H](CO)C[C@H](O)CC1(C)C | > 10 µM | > 10 µM | > 10 µM | > 10 µM | > 10 µM | Non-toxic | Non-toxic | – | – | – | – | – | – | – | – |
| COC(=O)/C=C(C)\C=C\[C@@]1(O)C(C)=CC(=O)CC1(C)C | > 10 µM | > 10 µM | > 10 µM | > 10 µM | > 10 µM | Non-toxic | Non-toxic | inactive | inactive | – | – | – | – | – | – |
| CC(=O)/C=C/[C@@]1(O)[C@H](C)[C@H](O[C@@H]2O[C@H](CO)[C@@H](O)[C@H](O)[C@H]2O)[C@@H](O)CC1(C)C | > 10 µM | > 10 µM | > 10 µM | > 10 µM | > 10 µM | Non-toxic | Non-toxic | – | – | – | – | – | – | – | – |
| C[C@H](O)CCC1=C(CO)C[C@@H](O)CC1(C)C | > 10 µM | > 10 µM | > 10 µM | > 10 µM | > 10 µM | Non-toxic | Non-toxic | Active | Active | – | – | – | – | – | – |
| CC1=C(CC[C@@H](C)O)C(C)(C)C[C@H](O)[C@@H]1O | > 10 µM | > 10 µM | > 10 µM | > 10 µM | > 10 µM | Non-toxic | Non-toxic | – | Active | – | – | – | – | – | – |
| C[C@H](O)/C=C/[C@@]1(O)[C@H](C)[C@H](O)[C@@H](O)CC1(C)C [WILSONOL A] | > 10 µM | > 10 µM | > 10 µM | > 10 µM | > 10 µM | Non-toxic | Non-toxic | Active | – | – | – | – | – | – | – |
| CC1=C(CC[C@H](C)O)C(C)(C)C[C@H](O[C@@H]2O[C@H](CO)[C@@H](O)[C@H](O)[C@H]2O)C1 | 3.4 µM | 12 µM | 2.5 µM | 3.1 µM | 5 µM | Non-toxic | Non-toxic | – | – | >16 | >16 | >16 | >16 | >16 | Non-toxic |
| C[C@@H]1[C@H](O)[C@@H](O)CC(C)(C)[C@H]1/C=C/[C@H](C)O | > 10 µM | > 10 µM | > 10 µM | > 10 µM | > 10 µM | Non-toxic | Non-toxic | – | – | – | – | – | – | – | – |
| CC(=O)/C=C/[C@@]1(O)[C@H](C)[C@H](O)[C@@H](O)CC1(C)C [WILSONOL C] | > 10 µM | > 10 µM | > 10 µM | > 10 µM | > 10 µM | Non-toxic | Non-toxic | – | – | – | – | – | – | – | – |
| C[C@@H](O)/C=C/[C@@]1(O)[C@@H](C)C[C@H](O)CC1(C)C | > 10 µM | > 10 µM | > 10 µM | > 10 µM | > 10 µM | Non-toxic | Non-toxic | Active | Active | – | – | – | – | – | – |

— ChEMBL document CHEMBL2407050, “Wilsonols A-L, megastigmane sesquiterpenoids from the leaves of Cinnamomum wilsonii” (J Nat Prod, 2013)
